The term viability denotes a read-out of living cells in per cent, often relative to untreated cells. One may read the inhibition as the drop in the measured response relative to a control, in per cent.

Assay [1] in a line: SK-BR-3 cell growth inhibitors, pilot screen, 24 h, human (AID 572;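 active = viability at or below 10% of carrier control in both of two separate runs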;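 also: compound exposure lasted between 18 and 24 h rather than exactly 24 h; 100% = carrier-treated control wells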). To be noted: SK-BR-3 viability, CellTiter-Glo luminescence, at 10 µM, stronger effect = lower value. In general terms: Cellular ATP, detected with luciferase, serves as a proxy for viable cell number.
Assay [2] is described as follows: HUVEC growth inhibition – cell-based, human, primary screen (AID 575).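 Also: 100% = median of untreated cell wells with 0.1% DMSO on each plate.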 The conditions noted are these: HUVEC proliferation, CellTiter-Glo luminescence, 72 h; at 10 µM; stronger effect = lower value. Put shortly:
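Assay system: Primary human umbilical vein endothelial cells | Quantity: 1250 cells per well | Medium: Supplemented EBM, 2% fetal bovine serum | Detection: CellTiter-Glo luminescence measuring cellular ATP | Read-out: % viability vs DMSO wells | Plate: Collagen-coated 384-well format | Times: 72 h exposure, 37 °C, 5% CO2, 30 min RT equilibration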

The nature of assay [3]: reversal of MRP1-mediated doxorubicin resistance, pilot screen, H69AR cells, doxorubicin co-treatment (AID 601;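 active = viability loss from added drug above about 55%, and viability with drug at most 40%, in both replicates, limit read from the data, passing the limit was not always enough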). The conditions noted are these: CellTiter-Glo, 72 h, at 10 µM; for differential viability (reversal): stronger effect = higher value.
Assay [4] is described as follows: 384-well plate pilot, post-Golgi transport modulator project, inhibition of yeast transport mutant growth (AID 636; in the data active = inhibition above about 31%). The conditions noted are these: absorbance 615 nm, about 18 h, stronger effect = higher value.
Assay [5] can be described thus: growth suppression of yeast trafficking mutant, preliminary HTS, modulators of trafficking downstream of Golgi apparatus project, 1536-format plate, OD 615 nm (AID 637; in the data active = inhibition above about 30%). The conditions noted are these: yeast transport mutant growth, absorbance 615 nm, 18 h; stronger effect = higher value.
Where [6] appears, read: H69AR cells + 2 uM doxorubicin, measured here: viability with 2 uM doxorubicin, stronger effect = lower value.
[7] abbreviates: H69AR cells, compound alone cytotoxicity.

Active and inactive are the calls of the source.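 The calls were made as follows, unless noted: active = viability at or below 30% in both replicate assays; inconclusive = viability at or below 30% in just one of the two assays; inactive = the rest.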

Consider `CCOC(=O)c1c(NC(=O)COC(=O)c2c(C)noc2C)sc2c1CCC2`, for which the viability is 63% (inactive) in assay [1], 35.6% (inactive) in assay [2], 47% in assay [3] (setting [6]) and 47.8% in assay [3] (setting [7]). The differential viability (reversal) in assay [3] (H69AR cells + 2 uM doxorubicin) was 0.845% (inactive). The inhibition is -8.36% (inactive) in assay [4] and -3.87% (inactive) in assay [5].
With `COc1ccc2c(c1OC)C(=O)O[C@@H]2[C@H]1c2c(cc3c(c2OC)OCO3)CCN1C`, the viability in assay [1] was 98% (inactive); in assay [2] it was 80.8% (inactive); in assay [3] (setting [6]), 84.1%; in assay [3] (setting [7]), 31.9%. Further, the differential viability (reversal) in assay [3] (H69AR cells + 2 uM doxorubicin) is -52.2% (inactive). Moreover, the inhibition is -6.36% (inactive) in assay [4] and -3.5% (inactive) in assay [5].
On to `O=C(Nc1ccccc1-c1nc2ccccc2o1)c1ccc2c(c1)OCCO2`, for which the viability in assay [1] is 112% (inactive); in assay [2] it was 66.7% (inactive); in assay [3] (setting [6]), 48.4%; in assay [3] (setting [7]), 35.7%. Besides, the differential viability (reversal) in assay [3] (H69AR cells + 2 uM doxorubicin) is -12.7% (inactive). Also, the inhibition in assay [4] was -3.64% (inactive); in assay [5] it was -4.44% (inactive).
For `COc1ccc(-c2ccc(-c3noc(-c4ccccc4OC)n3)c(OC)n2)cc1`, the viability is 62% (inactive) in assay [1], 63.9% (inactive) in assay [2], 64.9% in assay [3] (setting [6]) and 62.9% in assay [3] (setting [7]). Further, the differential viability (reversal) in assay [3] (H69AR cells + 2 uM doxorubicin) was -2.01% (inactive). The inhibition in assay [4] was -4.59% (inactive); in assay [5], 18.9% (inactive).
Take `O=C(/C=C/c1ccccc1)c1ccccc1`: the viability in assay [1] was 107% (inactive); in assay [2] it was 50.2% (inactive); in assay [3] (setting [6]), 4.56%; in assay [3] (setting [7]), 2.06%. Also, the differential viability (reversal) in assay [3] (H69AR cells + 2 uM doxorubicin) is -2.5% (inactive). In addition, the inhibition is 1.95% (inactive) in assay [4] and 0.67% (inactive) in assay [5].
Take `O=C(Nc1cnn(C23CC4CC(CC(C4)C2)C3)c1)c1cnn2c(C(F)(F)F)cc(-c3ccco3)nc12`: the viability is 95% (inactive) in assay [1], 58% (inactive) in assay [2], 51.8% in assay [3] (setting [6]) and 53.3% in assay [3] (setting [7]). Moreover, in assay [3] (H69AR cells + 2 uM doxorubicin), the differential viability (reversal) was 1.52% (inactive). In addition, the inhibition in assay [4] is -0.82% (inactive); in assay [5], 8.39% (inactive).
As to `COC(=O)c1ccc(CSc2ncnc3c2nnn3-c2ccc(OC)cc2)o1`, the viability in assay [1] is 87.5% (inactive); in assay [2] it was 88% (inactive); in assay [3] (setting [6]), 71.6%; in assay [3] (setting [7]), 60.9%. Besides, the differential viability (reversal) in assay [3] (H69AR cells + 2 uM doxorubicin) is -10.7% (inactive). Further, the inhibition in assay [4] was -1.97% (inactive); in assay [5], 6.07% (inactive).
On to `CCCn1nc(NC(=O)c2cccs2)c2cc3cc(OC)ccc3nc21`, for which the viability in assay [1] is 102% (inactive); in assay [2], 56.4% (inactive); in assay [3] (setting [6]), 81.8%; in assay [3] (setting [7]) it was 63.1%. The differential viability (reversal) in assay [3] (H69AR cells + 2 uM doxorubicin) is -18.7% (inactive). Also, the inhibition in assay [4] is -6.58% (inactive); in assay [5], 2.58% (inactive).
As for `COc1ccc(CCN(C)CCCC(C#N)(c2ccc(OC)c(OC)c2)C(C)C)cc1OC` (stereo not given), the viability was 73% (inactive) in assay [1] and 66.8% (inactive) in assay [2]. In addition, the results for the inhibition in assay [4] and in assay [5] were -2.34% (inactive) and -0.5% (inactive), respectively.
With `Oc1c(Cl)cc(Cl)cc1Sc1cc(Cl)cc(Cl)c1O`, the viability was 143% (inactive) in assay [1], 1.36% (active) in assay [2], 11% in assay [3] (setting [6]) and 11.4% in assay [3] (setting [7]). Further, in assay [3] (H69AR cells + 2 uM doxorubicin), the differential viability (reversal) was 0.46% (inactive). Also, the results for the inhibition in assay [4] and in assay [5] were -0.78% (inactive) and 100% (active), respectively.
As to `CCCCC(=O)O[C@H]1CC[C@H]2[C@@H]3CCc4cc(O)ccc4[C@H]3CC[C@]12C`, the viability was 82% (inactive) in assay [1], 1.94% (active) in assay [2], 6.17% in assay [3] (setting [6]) and 19.7% in assay [3] (setting [7]). Further, in assay [3] (H69AR cells + 2 uM doxorubicin), the differential viability (reversal) is 13.5% (inactive). The inhibition is 4.81% (inactive) in assay [4] and 8.33% (inactive) in assay [5].
With `COc1cc2c(cc1NC(=O)CSc1nnc(Cc3cccs3)n1C)oc1ccccc12`, the viability in assay [1] was 74% (inactive); in assay [2], 54.4% (inactive); in assay [3] (setting [6]), 59.9%; in assay [3] (setting [7]), 47.8%. Further, in assay [3] (H69AR cells + 2 uM doxorubicin), the differential viability (reversal) was -12.1% (inactive). In addition, the inhibition is 11.5% (inactive) in assay [4] and 4.36% (inactive) in assay [5].
As for `CCOC(=O)N1CCC(=C2c3ccc(Cl)cc3CCc3cccnc32)CC1`, the figures for the viability in assay [1] and in assay [2] were 116% (inactive) and 52.7% (inactive), respectively. Also, the values for the inhibition in assay [4] and in assay [5] were 1.95% (inactive) and 12.2% (inactive), respectively.
Take `Cc1cc(CN2CCN(CCC#N)CC2)c(O)c(C2(C)CCCCC2)c1`: the viability in assay [1] is 106% (inactive); in assay [2] it was 54.2% (inactive); in assay [3] (setting [6]), 77.1%; in assay [3] (setting [7]), 64.9%. In assay [3] (H69AR cells + 2 uM doxorubicin), the differential viability (reversal) was -12.2% (inactive). The figures for the inhibition in assay [4] and in assay [5] were 1.1% (inactive) and 39.4% (active), respectively.
On to `CCCCc1oc2ccccc2c1C(=O)c1cc(I)c(OCCN(CC)CC)c(I)c1`, for which the viability was 91% (inactive) in assay [1], 2.45% (active) in assay [2], 12.4% in assay [3] (setting [6]) and 1.29% in assay [3] (setting [7]). The differential viability (reversal) in assay [3] (H69AR cells + 2 uM doxorubicin) is -11.1% (inactive). The inhibition in assay [4] and in assay [5] was 100% (active) in each case.
Consider `COc1ccccc1NC(=O)C1=C(C)NC(SCC(=O)c2ccc(C)cc2)=C(C#N)C1c1ccco1` (stereo not given), for which the viability in assay [1] is 81% (inactive); in assay [2], 72.5% (inactive); in assay [3] (setting [6]), 16.8%; in assay [3] (setting [7]) it was 17.6%. Moreover, the differential viability (reversal) in assay [3] (H69AR cells + 2 uM doxorubicin) is 0.78% (inactive). For the same compound, the inhibition was 1.1% (inactive) in assay [4] and -3.64% (inactive) in assay [5].
For `COc1ccccc1Nc1nc(N)nc(-c2cc3ccccc3o2)n1`, the viability was 91% (inactive) in assay [1], 78.4% (inactive) in assay [2], 75.7% in assay [3] (setting [6]) and 49.3% in assay [3] (setting [7]). The differential viability (reversal) in assay [3] (H69AR cells + 2 uM doxorubicin) was -26.4% (inactive). The figures for the inhibition in assay [4] and in assay [5] were -2.97% (inactive) and -4.55% (inactive), respectively.
As to `CSc1ccc(-c2cc(=O)c3ccccc3o2)cc1`, the viability was 110% (inactive) in assay [1], 48.1% (inactive) in assay [2], 73.6% in assay [3] (setting [6]) and 56.9% in assay [3] (setting [7]). For the same compound, the differential viability (reversal) in assay [3] (H69AR cells + 2 uM doxorubicin) was -16.6% (inactive). For the same compound, the inhibition in assay [4] was -4.13% (inactive); in assay [5], -4.55% (inactive).

The record behind these values is PubChem BioAssay.
